Laboratory results reported in ChEMBL document CHEMBL2176947, “Discovery of the First Potent Inhibitors of Mutant IDH1 That Lower Tumor 2-HG in Vivo” (ACS Med Chem Lett, 2012).
Calls of active or inactive are those of the source. The rule behind the calls is not given here.

Tests used:
[1] = biological target: T1, Isocitrate dehydrogenase [NADP] cytoplasmic (Homo sapiens, UniProt O75874, R132C); assay: Inhibition of IDH1 R132C mutant endogenously expressing human HT1080 cells assessed as inhibition of 2-hydroxyglutarate production after 48 hrs by LC/MS analysis
[2] = tested on: Isocitrate dehydrogenase [NADP] cytoplasmic (Homo sapiens), O75874 [R132H]; assay: Uncompetitive inhibition of IDH1 R132H mutant using NADPH as substrate by stopped-flow spectrophotometric analysis
[3] = biological target: T2, Isocitrate dehydrogenase [NADP] cytoplasmic (Homo sapiens, UniProt O75874, R132H); assay: Inhibition of IDH1 R132H mutant expressed in human U87 cells assessed as inhibition of 2-hydroxyglutarate production after 48 hrs by LC/MS analysis; type: cell-based, U-87MG ATCC
HT-1080 = assay: Growth inhibition of human HT1080 cells after 72 hrs by CellTiter-Glo assay; type: functional; conditions: HT-1080, 72 h
Outline: (§1)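 Cells exposed to compound for 72 h, run within the same experiment as the 2-HG assay; total cellular ATP measured; concentration giving 50% growth inhibition (GI50) determined.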

[4] = tested on: Isocitrate dehydrogenase [NADP] cytoplasmic (Homo sapiens), O75874 [R132H]; assay: Reversible inhibition of IDH1 R132H mutant using alpha-ketoglutarate as substrate by stopped-flow spectrophotometric analysis
[5] = biological target: T1, Isocitrate dehydrogenase [NADP] cytoplasmic; assay: Inhibition of IDH1 R132C mutant using alpha-ketoglutarate as substrate after 60 mins by resazurin-based fluorimetric analysis
[6] = biological target: T3, Isocitrate dehydrogenase [NADP] cytoplasmic (Homo sapiens, UniProt O75874); assay: Inhibition of wild type IDH1 using DL-isocitrate as substrate by resazurin-based fluorimetric analysis relative to control
[7] = tested on: Isocitrate dehydrogenase [NADP] cytoplasmic (Homo sapiens), O75874 [R132H]; assay: Competitive inhibition of IDH1 R132H mutant using alpha-ketoglutarate as substrate by stopped-flow spectrophotometric analysis
[8] = biological target: T3, Isocitrate dehydrogenase [NADP] cytoplasmic; assay: Inhibition of wild type IDH1 using DL-isocitrate as substrate by resazurin-based fluorimetric analysis
[9] = Growth inhibition of human U87 cells after 72 hrs by CellTiter-Glo assay; type: functional, U-87MG ATCC; conditions: U-87 MG
Outline: as §1

[10] = biological target: T2, Isocitrate dehydrogenase [NADP] cytoplasmic; assay: Inhibition of IDH1 R132H mutant using alpha-ketoglutarate as substrate after 60 mins by resazurin-based fluorimetric analysis
[11] = Fraction unbound in CD1 nude mouse plasma xenografted with human U87 cells expressing IDH1 R132H mutant at 150 mg/kg, ip administered BID for 1 day; type: ADME, organism-based, U-87MG ATCC; design: dose 150 mg/kg, route intraperitoneal
[12] = Plasma protein binding in mouse by equilibrium dialysis method; type: ADME, cell-free; conditions: read-out: PPB (converted)
Outline: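 Mouse plasma protein binding measured by equilibrium dialysis.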

[13] = AUC (0 to 24 hrs) in mouse at 50 mg/kg, ip; type: ADME, organism-based; design: time < 24 hr, dose 50 mg/kg, route intraperitoneal; conditions: plasma
Outline: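 Mouse given a single IP dose of 50 mg/kg; plasma exposure expressed as AUC0−24h.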

Mus musculus [14] = assay: Inhibition of IDH1 R132H mutant in human U87 cells xenografted in CD1 nude mouse assessed as inhibition of 2-hydroxyglutarate production at 150 mg/kg, ip administered BID by LC/MS analysis relative to vehicle-treated control; type: functional, U-87MG ATCC; conditions: route intraperitoneal
Outline: (§2)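 Female nude mice bearing U87 R132H tumor xenografts dosed IP at 150 mg/kg in 0.5% MC/0.2% Tween 80, one dose or three BID doses; blood and tumor sampled at several time points; tumor 2-HG quantified by LC/MS/MS against vehicle-dosed animals.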

Mus musculus [15] = assay: Inhibition of IDH1 R132H mutant in human U87 cells xenografted in CD1 nude mouse assessed as inhibition of 2-hydroxyglutarate production at 150 mg/kg, ip administered as single dose by LC/MS analysis relative to vehicle-treated control; type: functional, U-87MG ATCC; conditions: route intraperitoneal
Outline: as §2

[16] = Hepatic extraction ratio in rat liver microsomes; type: ADME, Microsome; conditions: read-out: ERH
Outline: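 Compound incubated with rat liver microsomes in vitro. Turnover in the incubation was used to estimate the hepatic extraction ratio. Human microsomes were run alongside.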

T3 sequence (O75874 whole entry): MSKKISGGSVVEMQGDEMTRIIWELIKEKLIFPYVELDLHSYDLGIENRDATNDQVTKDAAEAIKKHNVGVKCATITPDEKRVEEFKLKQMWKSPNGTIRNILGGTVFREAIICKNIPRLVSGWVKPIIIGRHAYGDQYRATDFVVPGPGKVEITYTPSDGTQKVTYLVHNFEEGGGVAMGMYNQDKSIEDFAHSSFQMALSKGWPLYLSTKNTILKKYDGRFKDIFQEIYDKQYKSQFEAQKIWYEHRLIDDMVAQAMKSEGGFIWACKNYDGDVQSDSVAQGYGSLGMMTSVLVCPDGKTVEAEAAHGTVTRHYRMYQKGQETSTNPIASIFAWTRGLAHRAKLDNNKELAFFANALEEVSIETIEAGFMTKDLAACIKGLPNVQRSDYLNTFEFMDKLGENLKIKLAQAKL
Isocitrate dehydrogenase [NADP] cytoplasmic (Homo sapiens), O75874 [R132H], sequence (O75874 whole entry R132H): as the sequence (O75874 whole entry) above, with R132H counted along it
T1 sequence (O75874 2-414 R132C limits assumed): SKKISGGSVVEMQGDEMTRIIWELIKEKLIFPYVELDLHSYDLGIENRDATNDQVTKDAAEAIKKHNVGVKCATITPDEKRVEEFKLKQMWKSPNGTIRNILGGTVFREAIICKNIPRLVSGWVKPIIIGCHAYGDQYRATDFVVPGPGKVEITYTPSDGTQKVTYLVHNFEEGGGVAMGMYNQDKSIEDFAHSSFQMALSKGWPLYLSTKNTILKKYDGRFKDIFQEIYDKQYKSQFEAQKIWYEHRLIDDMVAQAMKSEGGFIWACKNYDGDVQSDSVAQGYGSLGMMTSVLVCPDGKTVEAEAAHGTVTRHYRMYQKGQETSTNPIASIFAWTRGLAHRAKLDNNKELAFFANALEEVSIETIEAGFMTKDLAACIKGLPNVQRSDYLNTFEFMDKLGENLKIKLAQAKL
T2 sequence (O75874 2-414 R132H limits assumed): as the sequence (O75874 2-414 R132C limits assumed) above, with C131H counted along it

Cc1ccccc1C(C(=O)NC1CCCC1)N(C(=O)Cc1cccs1)c1cccc(F)c1 (configuration not stated)
IC50 [1]: 390 nM
inhibition [2]: Active
IC50 [3]: 580 nM
GI50 (HT-1080): > 20000 nM
inhibition [4]: Active
IC50 [5]: 50 nM
Imax [6]: 32%
inhibition [7]: Active
IC50 [8]: 7700 nM
GI50 [9]: > 20000 nM
IC50 [10]: 90 nM

O=C(NC1CCCCC1)C(c1ccccc1)N(C(=O)Cc1cccs1)c1cccc(F)c1 (configuration not stated)
IC50 [10]: 80 nM

O=C(NC1CCCCC1)[C@H](c1ccccc1)N(C(=O)Cc1cccs1)c1cccc(F)c1
IC50 [10]: 60 nM

O=C(NC1CCCCC1)[C@@H](c1ccccc1)N(C(=O)Cc1cccs1)c1cccc(F)c1
IC50 [10]: > 11000 nM

Cc1ccccc1C(C(=O)NC1CCCCC1)N(C(=O)CNC1CCCCC1)c1cccc(F)c1 (racemic)
IC50 [10]: 1270 nM

Cc1ccccc1C(C(=O)NC1CCCCC1)N(C(=O)CNc1ccccc1)c1cccc(F)c1 (racemic)
IC50 [10]: 60 nM

Cc1ccccc1C(C(=O)NC1CCCCC1)N(C(=O)CN(C)c1ccccc1)c1cccc(F)c1 (racemic)
IC50 [10]: 50 nM

Cc1ccccc1C(C(=O)NC1CCCCC1)N(C(=O)CN1CCCC1)c1cccc(F)c1 (racemic)
IC50 [10]: 1630 nM

Cc1ccccc1C(C(=O)NC1CCCCC1)N(C(=O)CN1CCOCC1)c1cccc(F)c1 (racemic)
IC50 [10]: 240 nM

Cc1ccccc1C(C(=O)NC1CCCCC1)N(C(=O)CN1CCNCC1)c1cccc(F)c1 (racemic)
IC50 [10]: 5640 nM

Cc1ccccc1C(C(=O)NC1CCCCC1)N(C(=O)CN1CCc2ccccc21)c1cccc(F)c1 (racemic)
IC50 [10]: 140 nM

Cc1ccccc1C(C(=O)NC1CCCCC1)N(C(=O)Cn1cccn1)c1cccc(F)c1 (racemic)
IC50 [10]: 420 nM

Cc1ccccc1C(C(=O)NC1CCCCC1)N(C(=O)Cn1cncn1)c1cccc(F)c1 (racemic)
IC50 [10]: 140 nM

Cc1ccccc1C(C(=O)NC1CCCCC1)N(C(=O)Cn1ccnc1C)c1cccc(F)c1 (racemic)
IC50 [1]: 480 nM
fraction unbound at 24 h [11]: 0.043
fraction unbound [12]: 0.043
AUC(0-t) at 24 h [13]: 20800 ng·h/mL
GI50 (HT-1080): > 20000 nM
Imax (Mus musculus [14]): 89.4%
Imax (Mus musculus [15]): 69%
hepatic extraction ratio [16]: 0.85
IC50 [5]: 160 nM
IC50 [8]: > 100000 nM
GI50 [9]: > 20000 nM
IC50 [10]: 70 nM

Cc1ccccc1C(C(=O)NC1CCCCC1)N(C(=O)Cn1c(C)nc2ccccc21)c1cccc(F)c1 (racemic)
IC50 [1]: 110 nM
IC50 [3]: 240 nM
GI50 (HT-1080): > 20000 nM
IC50 [5]: 40 nM
IC50 [8]: > 100000 nM
GI50 [9]: > 20000 nM
IC50 [10]: 80 nM

Cc1ccccc1C(C(=O)NC1CCCCC1)N(C(=O)Cn1ccc2ccccc21)c1cccc(F)c1 (racemic)
IC50 [1]: 170 nM
IC50 [3]: 370 nM
GI50 (HT-1080): > 20000 nM
IC50 [5]: 40 nM
IC50 [8]: > 100000 nM
GI50 [9]: > 20000 nM
IC50 [10]: 70 nM

Cc1ccccc1C(C(=O)NC1CCCCC1)N(C(=O)Cc1cccs1)c1cccc(F)c1 (racemic)
IC50 [1]: 150 nM
IC50 [3]: 190 nM
GI50 (HT-1080): > 20000 nM
IC50 [5]: 30 nM
Imax [6]: 22%
IC50 [8]: 2900 nM
GI50 [9]: > 20000 nM
IC50 [10]: 50 nM

Cc1ccccc1C(C(=O)NC1CCC1)N(C(=O)Cc1cccs1)c1cccc(F)c1 (racemic)
IC50 [10]: 290 nM

Cc1ccccc1C(C(=O)NC(C)(C)C)N(C(=O)Cc1cccs1)c1cccc(F)c1 (racemic)
IC50 [10]: 860 nM

Cc1ccccc1C(C(=O)NC1CC1)N(C(=O)Cc1cccs1)c1cccc(F)c1 (racemic)
IC50 [10]: 2880 nM

Cc1ccccc1NC(=O)C(c1ccccc1C)N(C(=O)Cc1cccs1)c1cccc(F)c1 (racemic)
IC50 [10]: 570 nM

Cc1ccccc1C(C(=O)NCc1ccccc1)N(C(=O)Cc1cccs1)c1cccc(F)c1 (racemic)
IC50 [10]: 1800 nM

Cc1ccccc1C(C(=O)NC1CCOCC1)N(C(=O)Cc1cccs1)c1cccc(F)c1 (racemic)
IC50 [10]: 640 nM

Cc1ccccc1C(C(=O)NC1CCNCC1)N(C(=O)Cc1cccs1)c1cccc(F)c1 (racemic)
IC50 [10]: 53100 nM

Cc1ccccc1C(C(=O)NC1CCCCC1)N(C(=O)Cc1cscn1)c1cccc(F)c1 (racemic)
IC50 [1]: 220 nM
IC50 [3]: 290 nM
GI50 (HT-1080): > 20000 nM
IC50 [5]: 60 nM
Imax [6]: 32%
IC50 [8]: 19700 nM
GI50 [9]: > 20000 nM
IC50 [10]: 100 nM

Cc1ccccc1C(C(=O)NC1CCCCC1)N(C(=O)Cc1ccncc1)c1cccc(F)c1 (racemic)
IC50 [1]: 260 nM
IC50 [3]: 210 nM
GI50 (HT-1080): > 20000 nM
IC50 [5]: 50 nM
Imax [6]: 34%
IC50 [8]: 19300 nM
GI50 [9]: > 20000 nM
IC50 [10]: 50 nM

Cc1ccccc1C(C(=O)NC1CCCCC1)N(C(=O)Cc1c[nH]c2ccccc12)c1cccc(F)c1 (racemic)
IC50 [1]: 90 nM
IC50 [3]: 360 nM
GI50 (HT-1080): > 3000 nM
IC50 [5]: 30 nM
Imax [6]: 39%
IC50 [8]: 6300 nM
GI50 [9]: > 20000 nM
IC50 [10]: 60 nM

Cc1ccccc1C(C(=O)NC1CCCCC1)N(C(=O)Cc1cncnc1)c1cccc(F)c1 (racemic)
IC50 [10]: 1100 nM

Cc1ccccc1C(C(=O)NC1CCCCC1)N(C(=O)CCl)c1cccc(F)c1 (racemic)
IC50 [10]: 900 nM

Cc1ccccc1C(C(=O)NC1CCCCC1)N(C(=O)CN)c1cccc(F)c1 (racemic)
IC50 [10]: 7800 nM

Cc1ccccc1C(C(=O)NC1CCCCC1)N(C(=O)CNC1CC1)c1cccc(F)c1 (racemic)
IC50 [10]: 190 nM

Cc1ccccc1C(C(=O)NC1CCCCC1)N(C(=O)CNC1CCCC1)c1cccc(F)c1 (racemic)
IC50 [10]: 450 nM

CC(C(=O)NC1CCCCC1)(c1ccccc1)N(C(=O)Cc1cccs1)c1cccc(F)c1 (racemic)
IC50 [10]: 1400 nM

CN(C(=O)C(c1ccccc1)N(C(=O)Cc1cccs1)c1cccc(F)c1)C1CCCCC1 (racemic)
IC50 [10]: 3600 nM

Cc1ccccc1C(CNC1CCCCC1)N(C(=O)Cc1cccs1)c1cccc(F)c1 (racemic)
IC50 [10]: > 100000 nM

Cc1ccccc1C(C(=O)NC1CCCCC1)N(CCc1cccs1)c1cccc(F)c1 (racemic)
IC50 [10]: > 100000 nM
